Experimental data as given in ChEMBL document CHEMBL4414574, “Structure-Based Discovery and Development of a Series of Potent and Selective Bromodomain and Extra-Terminal Protein Inhibitors” (J Med Chem, 2019).
pIC50: −log10 of the molar value. The source made the active and inactive calls. No cut-off for these calls is given here.

Experiments:
[1] = tested on: MM1.S; test: Antiproliferative activity against human MM1S cells after 72 hrs by CCK8 or SRB assay; format: functional, cell-based
Summary of the method: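 IC50 against MM.1S cell proliferation was taken as the mean of three independent experiments, each run in triplicate, reported with SEM.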

[2] = tested on: MV4-11; test: Antiproliferative activity against human MV4-11 cells after 72 hrs by CCK8 or SRB assay; format: functional, cell-based
[3] = organism: Homo sapiens; test: Antiproliferative activity against human TY82 cells after 72 hrs by CCK8 or SRB assay; format: functional, cell-based
[4] = tested on: MV4-11; test: Induction of apoptosis in human MV4-11 cells after 24 hrs by Annexin V staining based assay; format: functional, cell-based
[5] = tested on: MV4-11; test: Induction of apoptosis in human MV4-11 cells assessed as increase in cleaved caspase-8 level after 24 hrs by Western blot analysis; format: functional, cell-based
Summary of the method: (§1)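 MV4-11 cells exposed to test agent at the indicated doses for 24 h. Lysates immunoblotted for full-length and cleaved caspase-3, -7, -8 and -9, with GAPDH as the loading reference.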

[6] = tested on: MV4-11; test: Induction of apoptosis in human MV4-11 cells assessed as increase in cleaved caspase-9 level after 24 hrs by Western blot analysis; format: functional, cell-based; summary of the method: as §1
[7] = tested on: MV4-11; test: Induction of apoptosis in human MV4-11 cells assessed as reduction in XIAP level after 24 hrs by Western blot analysis; format: functional, cell-based
[8] = tested on: MV4-11; test: Induction of apoptosis in human MV4-11 cells assessed as reduction in c-IAP1 level after 24 hrs by Western blot analysis; format: functional, cell-based
[9] = tested on: MV4-11; test: Induction of apoptosis in human MV4-11 cells assessed as reduction in c-IAP2 level after 24 hrs by Western blot analysis; format: functional, cell-based
[10] = tested on: RKO; test: Induction of cell cycle arrest in human RKO cells assessed as increase in accumulation at G1 phase at 100 nM after 24 hrs by propidium iodide staining based flow cytometric analysis; format: functional
[11] = tested on: MV4-11; test: Antitumor activity against human MV4-11 cells xenografted in Balb/c nude mouse assessed as tumor growth inhibition at 50 mg/kg, po administered once daily and measured twice a week by caliper method relative to control; format: functional; conditions: MV4-11, po, read-out: TGI
[12] = tested on: MV4-11; test: Antitumor activity against human MV4-11 cells xenografted in Balb/c nude mouse assessed as tumor growth inhibition at 100 mg/kg, po administered once daily and measured twice a week by caliper method relative to control; format: functional; conditions: MV4-11, po, read-out: TGI
[13] = Solubility of the compound at pH 2 to 7; format: physicochemical; conditions: buffer
[14] = target: Cytochrome P450 2C19 (Homo sapiens, UniProt P33261); test: Time-dependent inhibition of CYP2C19 in human liver microsomes at 10 uM using mephenytoin as substrate preincubated up to 30 mins followed by NADPH generating system addition and measured after 10 mins; format: ADME
Summary of the method: (§2)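 Human liver microsomes 0.2 mg/mL, 100 mM phosphate pH 7.4, 10 μM test compound, preincubated 0, 5, 10 and 30 min at 37 °C; then NADPH plus probe cocktail (5 μM midazolam, 50 μM testosterone, 5 μM dextromethorphan, 10 μM diclofenac, 50 μM phenacetin, 50 μM S-(+)-mephenytoin) added; 10 min reaction; kobs in units of 10^-4/min.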

[15] = target: T1, Cytochrome P450 1A2 (Homo sapiens, UniProt P05177); test: Time-dependent inhibition of CYP1A2 in human liver microsomes at 10 uM using phenacetin as substrate preincubated up to 30 mins followed by NADPH generating system addition and measured after 10 mins; format: ADME; summary of the method: as §2
T1 sequence (P05177 whole entry): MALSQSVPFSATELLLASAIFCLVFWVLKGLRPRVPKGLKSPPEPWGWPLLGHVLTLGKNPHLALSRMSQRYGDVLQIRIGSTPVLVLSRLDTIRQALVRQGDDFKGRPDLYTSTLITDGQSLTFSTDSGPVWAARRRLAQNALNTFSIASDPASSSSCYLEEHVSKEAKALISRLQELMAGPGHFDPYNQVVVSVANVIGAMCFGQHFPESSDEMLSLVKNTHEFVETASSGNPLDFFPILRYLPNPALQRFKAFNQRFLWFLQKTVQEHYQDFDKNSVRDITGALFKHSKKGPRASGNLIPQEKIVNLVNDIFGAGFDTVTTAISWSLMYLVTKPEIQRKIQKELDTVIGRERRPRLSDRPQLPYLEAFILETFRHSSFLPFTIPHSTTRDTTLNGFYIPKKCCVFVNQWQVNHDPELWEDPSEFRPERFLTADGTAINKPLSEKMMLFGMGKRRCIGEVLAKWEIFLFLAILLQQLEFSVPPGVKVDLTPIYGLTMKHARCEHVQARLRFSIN

[16] = target: Cytochrome P450 2C9 (Homo sapiens, UniProt P11712); test: Time-dependent inhibition of CYP2C9 in human liver microsomes at 10 uM using diclofenac as substrate preincubated up to 30 mins followed by NADPH generating system addition and measured after 10 mins; format: ADME; summary of the method: as §2
[17] = target: Cytochrome P450 2D6 (Homo sapiens, UniProt P10635); test: Time-dependent inhibition of CYP2D6 in human liver microsomes at 10 uM using dextromethorphan as substrate preincubated up to 30 mins followed by NADPH generating system addition and measured after 10 mins; format: ADME; summary of the method: as §2
[18] = target: Cytochrome P450 3A4 (Homo sapiens, UniProt P08684); test: Time-dependent inhibition of CYP3A4 in human liver microsomes at 10 uM using midazolam or testosterone as substrate preincubated up to 30 mins followed by NADPH generating system addition and measured after 10 mins; format: ADME; summary of the method: as §2
[19] = target: CYP2C19 (Homo sapiens, UniProt P33261); test: Reversible inhibition of CYP2C19 in human liver microsomes at 10 uM using mephenytoin as substrate preincubated for 5 mins followed by NADPH generating system addition and measured after 20 mins relative to control; format: ADME; conditions: probe mephenytoin
Summary of the method: (§3)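 Human liver microsomes 0.2 mg/mL, 100 mM phosphate pH 7.4, 10 μM test compound, probe cocktail (10 μM midazolam, 100 μM testosterone, 10 μM dextromethorphan, 20 μM diclofenac, 100 μM phenacetin, 100 μM mephenytoin); organic solvent <1%; 5 min preincubation at 37 °C, started with NADPH-generating system, 20 min reaction; metabolite formation expressed relative to PBS control.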

[20] = target: CYP2C9 (Homo sapiens, UniProt P11712); test: Reversible inhibition of CYP2C9 in human liver microsomes at 10 uM using diclofenac as substrate preincubated for 5 mins followed by NADPH generating system addition and measured after 20 mins relative to control; format: ADME; conditions: probe diclofenac; summary of the method: as §3
[21] = Half life in mouse liver microsomes at 1 uM preincubated for 5 mins followed by NADPH addition and measured after 5 to 30 mins by LC/MS/MS analysis; format: ADME, Microsome; conditions: mouse liver microsomes
[22] = Intrinsic clearance in mouse liver microsomes at 1 uM preincubated for 5 mins followed by NADPH addition and measured after 5 to 30 mins by LC/MS/MS analysis; format: ADME, Microsome; conditions: read-out: CLH
Summary of the method: (§4)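 Liver microsomes (0.5 mg/mL) preincubated 5 min at 37 °C with 1 μM compound in 0.1 M phosphate buffer pH 7.4 containing 1 mM EDTA and 5 mM MgCl2; started with 1 mM NADPH; sampled at 0, 5, 10 and 30 min; quenched with cold acetonitrile; parent remaining quantified by LC/MS/MS.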

[23] = target: CYP3A4 (Homo sapiens, UniProt P08684); test: Reversible inhibition of CYP3A4 in human liver microsomes at 10 uM using midazolam or testosterone as substrate preincubated for 5 mins followed by NADPH addition and measured after 20 mins relative to control; format: ADME; conditions: probe midazolam or testosterone; summary of the method: as §3
[24] = tested on: MM1.S; test: Antitumor activity against human MM1S cells xenografted in SCID mouse assessed as tumor growth at 20 mg/kg, po administered daily relative to control; format: functional
[25] = Half life in human liver microsomes at 1 uM preincubated for 5 mins followed by NADPH addition and measured after 5 to 30 mins by LC/MS/MS analysis; format: ADME, Microsome
[26] = Intrinsic clearance in human liver microsomes at 1 uM preincubated for 5 mins followed by NADPH addition and measured after 5 to 30 mins by LC/MS/MS analysis; format: ADME, Microsome; conditions: read-out: CLH; summary of the method: as §4
[27] = target: T2, Bromodomain-containing protein 4 (Homo sapiens, UniProt O60885); test: Displacement of 5-FITC labelled (+)-JQ1 from His6-tagged human BRD4 bromodomain 1 expressed in Escherichia coli BL21(DE3) )-codon plus-RIL cells incubated for 4 hrs in dark condition by fluorescence anisotropy binding assay
[28] = Tmax in ICR mouse at 3 mg/kg, po administered via gavage measured after 0.25 to 24 hrs by UPLC/MS analysis; format: ADME, organism-based; conditions: in vivo
Summary of the method: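 Male ICR mice dosed orally (3, 10 or 100 mg/kg, per line) in 1% DMSO/0.5% HPMC vehicle; plasma drug levels measured.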

[29] = Cmax in ICR mouse at 3 mg/kg, po administered via gavage measured after 0.25 to 24 hrs by UPLC/MS analysis; format: ADME, organism-based; design: dose 3 mg/kg, route oral; conditions: in vivo
Summary of the method: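 Male ICR mice dosed orally in 1% DMSO/0.5% HPMC vehicle; plasma or brain drug levels used to derive Tmax, Cmax, AUC0-t, AUC0-inf and T1/2.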

[30] = AUC (0 to t) in ICR mouse at 3 mg/kg, po administered via gavage measured after 0.25 to 24 hrs by UPLC/MS analysis; format: ADME, organism-based; design: time upper 24 hr, time lower 0.25 hr, dose 3 mg/kg, route oral; conditions: in vivo
Summary of the method: (§5)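 Male ICR mice were dosed orally in 1% DMSO/0.5% HPMC vehicle. Plasma (and brain, where stated) concentrations gave Tmax, Cmax, T1/2, AUC0-t and AUC0-inf.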

[31] = AUC (0 to infinity) in ICR mouse at 3 mg/kg, po administered via gavage measured after 0.25 to 24 hrs by UPLC/MS analysis; format: ADME, organism-based; design: dose 3 mg/kg, time infinity, route oral; conditions: in vivo; summary of the method: as §5
[32] = Half life in ICR mouse at 3 mg/kg, po administered via gavage measured after 0.25 to 24 hrs by UPLC/MS analysis; format: ADME, organism-based; conditions: in vivo
Summary of the method: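 Male ICR mice dosed orally; vehicle 1% DMSO/0.5% HPMC. Plasma pharmacokinetic parameters, including T1/2, were determined after the single oral dose.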

[33] = target: Bromodomain-containing protein 2 (Homo sapiens) (UniProt P25440); test: Inhibition of BRD2 bromodomain 1 (unknown origin)
[34] = target: Bromodomain-containing protein 2 (Homo sapiens) (UniProt P25440); test: Inhibition of BRD2 bromodomain 2 (unknown origin)
Summary of the method: (§6)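 Bromodomain binding panel (32 bromodomains) screened at 1 μM; primary binding read-out reported as percent of control, lower values meaning stronger binding.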

[35] = target: T2, Bromodomain-containing protein 4; test: Inhibition of BRD4 bromodomain 1 (unknown origin)
Summary of the method: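 BRD4 BD1 (His6-tagged, E. coli BL21(DE3)-expressed, Ni-NTA purified) at 10 nM with 5 nM FITC-labelled (+)-JQ1 tracer; 50 mM HEPES pH 7.4, 150 mM NaCl, 0.5 mM CHAPS, DMSO 2‰ final; graded inhibitor; 4 h dark equilibration at room temperature; fluorescence anisotropy read (ex 485/em 530 nm). IC50 from two independent experiments in duplicate, mean ± SEM.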

[36] = target: Histone acetyltransferase p300 (Homo sapiens) (UniProt Q09472); test: Inhibition of EP300 (unknown origin) at 1 uM; summary of the method: as §6
[37] = target: T2, Bromodomain-containing protein 4; test: Inhibition of BRD4 bromodomain 2 (unknown origin)
[38] = Solubility of the compound in water; format: physicochemical; conditions: buffer

Sequence of Bromodomain-containing protein 2 (Homo sapiens) (P25440 whole entry, looked up): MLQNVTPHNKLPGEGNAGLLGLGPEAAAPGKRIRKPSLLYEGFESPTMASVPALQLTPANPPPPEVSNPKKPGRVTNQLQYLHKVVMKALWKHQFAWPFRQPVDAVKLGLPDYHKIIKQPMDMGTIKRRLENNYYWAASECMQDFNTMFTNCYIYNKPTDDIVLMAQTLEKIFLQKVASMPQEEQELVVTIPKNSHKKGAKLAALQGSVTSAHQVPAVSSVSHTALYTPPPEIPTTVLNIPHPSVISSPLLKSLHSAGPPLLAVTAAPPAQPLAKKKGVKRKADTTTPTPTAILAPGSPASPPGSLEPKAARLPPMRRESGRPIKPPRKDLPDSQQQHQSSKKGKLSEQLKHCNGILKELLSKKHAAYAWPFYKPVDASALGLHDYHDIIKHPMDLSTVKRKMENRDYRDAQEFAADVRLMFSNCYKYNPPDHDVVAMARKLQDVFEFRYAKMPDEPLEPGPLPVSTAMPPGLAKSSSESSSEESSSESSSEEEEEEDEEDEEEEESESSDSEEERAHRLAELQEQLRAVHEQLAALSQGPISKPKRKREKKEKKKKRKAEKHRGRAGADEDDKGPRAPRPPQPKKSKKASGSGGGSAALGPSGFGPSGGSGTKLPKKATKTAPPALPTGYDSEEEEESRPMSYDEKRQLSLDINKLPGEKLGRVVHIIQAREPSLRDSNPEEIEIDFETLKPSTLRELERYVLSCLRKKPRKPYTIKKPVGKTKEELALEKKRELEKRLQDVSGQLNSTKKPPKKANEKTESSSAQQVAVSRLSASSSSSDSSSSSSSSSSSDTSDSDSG
Sequence of Cytochrome P450 2C9 (P11712 whole entry): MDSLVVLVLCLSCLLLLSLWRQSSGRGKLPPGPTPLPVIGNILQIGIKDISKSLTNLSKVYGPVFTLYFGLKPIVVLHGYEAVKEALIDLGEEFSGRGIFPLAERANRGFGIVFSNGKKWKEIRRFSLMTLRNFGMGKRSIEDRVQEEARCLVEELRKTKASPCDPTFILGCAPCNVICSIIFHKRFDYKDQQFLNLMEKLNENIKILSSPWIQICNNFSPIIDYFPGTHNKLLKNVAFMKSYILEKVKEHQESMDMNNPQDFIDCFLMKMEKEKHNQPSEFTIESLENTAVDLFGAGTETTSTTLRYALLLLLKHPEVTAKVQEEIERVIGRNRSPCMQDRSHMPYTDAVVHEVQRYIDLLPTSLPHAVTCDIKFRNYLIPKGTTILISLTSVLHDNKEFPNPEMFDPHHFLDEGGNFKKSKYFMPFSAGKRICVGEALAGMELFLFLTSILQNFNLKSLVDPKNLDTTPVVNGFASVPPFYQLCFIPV
Sequence of CYP2C9 (P11712 whole entry): as above
Sequence of CYP3A4 (P08684 whole entry): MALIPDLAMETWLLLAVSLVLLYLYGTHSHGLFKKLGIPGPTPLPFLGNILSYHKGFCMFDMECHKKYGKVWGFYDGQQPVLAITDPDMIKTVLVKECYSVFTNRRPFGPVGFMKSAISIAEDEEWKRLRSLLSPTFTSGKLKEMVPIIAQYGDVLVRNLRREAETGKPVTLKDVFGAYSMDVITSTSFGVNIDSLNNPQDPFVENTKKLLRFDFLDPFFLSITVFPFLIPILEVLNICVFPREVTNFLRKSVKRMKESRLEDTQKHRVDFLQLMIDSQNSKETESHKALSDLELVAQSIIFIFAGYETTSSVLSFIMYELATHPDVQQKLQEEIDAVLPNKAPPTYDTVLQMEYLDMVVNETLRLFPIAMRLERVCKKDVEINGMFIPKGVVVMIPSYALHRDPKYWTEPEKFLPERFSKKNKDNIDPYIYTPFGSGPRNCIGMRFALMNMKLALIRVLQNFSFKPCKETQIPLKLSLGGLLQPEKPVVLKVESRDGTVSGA
Sequence of Cytochrome P450 3A4 (P08684 whole entry): as above
Sequence of CYP2C19 (P33261 whole entry): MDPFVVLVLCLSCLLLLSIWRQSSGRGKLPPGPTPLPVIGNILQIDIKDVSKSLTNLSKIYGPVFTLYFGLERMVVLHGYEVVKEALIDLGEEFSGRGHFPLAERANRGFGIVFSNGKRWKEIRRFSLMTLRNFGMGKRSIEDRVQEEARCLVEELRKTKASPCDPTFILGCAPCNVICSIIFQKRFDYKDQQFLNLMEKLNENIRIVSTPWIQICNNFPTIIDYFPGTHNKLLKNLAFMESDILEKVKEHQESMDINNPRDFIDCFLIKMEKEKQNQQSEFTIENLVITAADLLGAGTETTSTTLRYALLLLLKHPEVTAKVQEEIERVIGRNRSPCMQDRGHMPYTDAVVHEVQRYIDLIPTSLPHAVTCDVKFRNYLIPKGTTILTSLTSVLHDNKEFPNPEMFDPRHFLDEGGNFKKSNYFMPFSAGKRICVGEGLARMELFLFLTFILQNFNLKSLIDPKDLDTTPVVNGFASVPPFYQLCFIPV
Sequence of Cytochrome P450 2C19 (P33261 whole entry): as above
Sequence of Cytochrome P450 2D6 (P10635 whole entry): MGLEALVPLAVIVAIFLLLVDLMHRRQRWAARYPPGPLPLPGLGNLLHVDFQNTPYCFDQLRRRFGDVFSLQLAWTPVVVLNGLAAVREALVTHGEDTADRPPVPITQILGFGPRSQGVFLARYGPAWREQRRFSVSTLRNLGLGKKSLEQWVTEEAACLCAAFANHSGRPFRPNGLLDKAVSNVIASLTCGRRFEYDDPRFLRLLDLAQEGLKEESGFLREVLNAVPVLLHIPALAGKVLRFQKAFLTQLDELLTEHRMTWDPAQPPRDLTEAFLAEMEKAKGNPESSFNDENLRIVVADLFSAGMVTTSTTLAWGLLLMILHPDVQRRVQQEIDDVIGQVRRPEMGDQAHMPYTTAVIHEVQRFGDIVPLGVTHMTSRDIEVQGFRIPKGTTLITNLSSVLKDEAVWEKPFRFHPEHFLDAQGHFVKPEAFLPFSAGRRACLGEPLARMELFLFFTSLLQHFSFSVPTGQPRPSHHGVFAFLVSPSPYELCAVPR

## Cc1sc2c(c1C)C(c1ccc(Cl)cc1)=N[C@@H](CC(=O)Nc1ccc(O)cc1)c1nnc(C)n1-2 [BIRABRESIB]
[1]
  pIC50: 8.20
[2]
  Activity: Active
[3]
  Activity: Active
[4]
  Activity: Active
[5]
  Activity: Dose-dependent effect
[6]
  Activity: Dose-dependent effect
[7]
  Activity: Dose-dependent effect
[8]
  Activity: Dose-dependent effect
[9]
  Activity: Dose-dependent effect
[10]
  Activity: Active
[11]
  inhibition in vivo at 50 mg/kg: 71.5%
[12]
  inhibition in vivo at 100 mg/kg: 87.5%

## Cc1ccc(-n2c(C)nnc2-c2ccc3c(c2)N(C2CC2)C(C)C(=O)N3C)cc1 (centres undefined)
[13]
  solubility: Insoluble
[14]
  TDI: Not Active
[15]
  TDI: Not Active
[16]
  TDI: Not Active
[17]
  TDI: Not Active
[18]
  TDI: Not Active
[19]
  inhibition at 20 min, 10 µM: 41%
[20]
  inhibition at 20 min, 10 µM: 10%
[21]
  half-life at 1 µM: 3 min
[22]
  microsomal CLint at 1 µM: 460 µL/min/mg
[23]
  inhibition at 20 min, 10 µM: 3%
[24]
  T/C: 67.4%
[25]
  half-life at 1 µM: 31.5 min
[26]
  microsomal CLint at 1 µM: 44 µL/min/mg
[27]
  pIC50: 8.24
[1]
  pIC50: 8.48
[28]
  Tmax: 18 min
[29]
  Cmax: 265 ng/mL
[30]
  AUC(0-t): 243 ng·h/mL
[31]
  AUC(0-inf): 244 ng·h/mL
[32]
  half-life: 42 min
[33]
  inhibition activity call (active/inactive): Active
[34]
  inhibition: Active
[35]
  inhibition: Active
[36]
  inhibition: inactive
[37]
  inhibition: Active
[38]
  solubility: Insoluble
